# T cruzi repl: blocks replication of Trypanosoma cruzi; inhibition, % (concentration not given with the values); 1.4% of 300,000 active; T. cruzi beta-gal in NIH3T3, luminescence, 90 h; AID 1885;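 active = mean inhibition across valid replicates above about 55%, limit read from the data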;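 also: signal also drops with host cell toxicity which is not excluded here; 0% = plate median of DMSO wells and 100% = zero luminescence signal; higher percent means less beta-gal luminescence so fewer parasites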
#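 Test system: β-gal T. cruzi (Tulahuen C4) inside NIH/3T3 cells / Quantity: 5,000 cells/well / Measured by: luminescence from GalScreen with 0.05% NP40, read after 60 min / Medium: DMEM plus 2% FBS / Measure: parasite load inhibition, % / Reagent: Tulahuen C4 trypomastigotes, 5000/well / Schedule: co-culture of at least 90 h after 3 h attachment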
# CSC inhib: cancer stem cell inhibition; cancer stem cell-like cells viability, luminescence; inhibition, % at 7.5 µM; 1.1% of 300,000 active; AID 2717; in the data active = inhibition above about 75%; tested in HMLE shEcad cells
# CHOP UPR activ: apoptotic UPR (CHOP) activation; CHO-CHOP luciferase reporter, luminescence; percent of tunicamycin response over DMSO baseline; activation, % at 10 µM; 0.34% of 330,000 active; AID 449763;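 active = at 10 µM dose, activation of 40% or more, normalized to positive control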;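 also: 100% = tunicamycin at 10 µg/mL and 0% = DMSO alone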
#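 System: CHO-CHOP luciferase reporter cell line | Buffer or medium: F12 medium containing 10% fetal bovine serum | Doses: One dose, 10 µM in 0.5% DMSO | Times: 6 h compound exposure at 37 °C after overnight seeding | Signal: Luciferase luminescence | Read-out: % activation vs tunicamycin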
# Mdm2-MdmX inh: human Mdm2/MdmX binding inhibition | SaOS-2 split-luciferase Mdm2/MdmX complementation, luminescence | inhibition, % at 8 µM | 3% of 330,000 active;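 active = inhibition of at least 50% at 8 µM in the primary screen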
# Beta cell apopt: beta cell apoptosis inhibition | INS-1E cytokine-induced death, ATP luminescence, 48 h; percent of positive-control rescue, neutral wells zero | protection from apoptosis, % (test concentration not listed) | 0.8% of 300,000 active | AID 435005;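 active = Every replicate reaches about 75%, or at least half do and their mean reaches it too, limit read from the data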;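 also: 0% = cytokine-treated negative control wells and 100% = positive control rescue; higher means more ATP so stronger rescue from cytokine killing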
# UPR XBP1 act: adaptive UPR (XBP1) activation. CHO-XBP1 luciferase reporter, IRE1-XBP1 UPR activation, luminescence; percent of tunicamycin response, DMSO as zero. activation, % at 20 µM. 0.33% of 330,000 active;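 active = versus positive control, 20 µM dose yields 30% or more activation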;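 also: 100% = tunicamycin at 10 µg/mL and 0% = DMSO only wells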
#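 Assay system: IRE1-XBP1 luciferase reporter CHO line. Input: 1000 cells/well. Buffer or medium: F12 with 10% serum. Doses: 20 µM, 1% DMSO. Times: overnight seeding at 37 °C, 6 h compound treatment at 37 °C. Technique: Steady-Glo luciferase glow luminescence, 10 min after reagent addition.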
# Starred values were filed as active, the others as inactive; ? = inconclusive; / = not tested or not shown. Rows were chosen to be rich in hits. Some 5% of all compounds tested hit in one or more screens of this group.
SMILES,T cruzi repl,CSC inhib,CHOP UPR activ,Mdm2-MdmX inh,Beta cell apopt,UPR XBP1 act
CCN(CC)c1ccc(S(=O)(=O)Nc2cc(Cl)ccc2Cl)cc1NC(=S)NC(=O)C1CCCC1,18,100*,1,17,/,5
Cc1nc(N2CCN(C)CC2)c2sc(=S)n(-c3ccccc3)c2n1,36,0,1,4,1,1
CCc1nc(NC(C)(C)C)c2cnn(-c3ccccc3)c2n1,21,95*,6,-10,-1,0
Cc1ccc(-c2nnc(Nc3ccc(CC(N)=O)cc3)c3ccccc23)cc1,60*,/,2,-2,/,0
O=C(Nc1ccc(Cl)c(Cl)c1)N1CCSC1c1ccco1 (centres undefined),-2,40,1,18,103*,-1
Oc1cccc(C(O)CNCc2ccc(-c3ccccc3)cc2)c1 (centres undefined),28,45,3,35,0,2
CCc1ccc(C(=O)CSC2=C(C#N)C(c3ccco3)C(C(C)=O)=C(C)N2)cc1 (centres undefined),47,80*,2,29,110*,1
Cc1cccc2sc(NC(=O)C3CCN(S(=O)(=O)c4cc([N+](=O)[O-])ccc4Cl)CC3)nc12,68*,7,9,32,9,0
COc1ccc(Nc2nc(C)nc3c2nnn3Cc2ccccc2Cl)c(OC)c1,-5,8,1,0,/,-5
CC(C)CC(=O)NC(c1ccccc1Cl)c1c(O)ccc2ccccc12 (centres undefined),10,16,1,21,-1,-2
COCCn1c(=NC(=O)c2ccc(S(=O)(=O)N3CCOCC3)cc2)sc2cc(S(N)(=O)=O)ccc21,0,-12,1,11,-7,-3
COc1ccc(S(=O)(=O)NCC(c2cccnc2)N2CCN(c3ccccc3)CC2)cc1C (centres undefined),63*,-7,0,31,-3,0
CCN(CC)S(=O)(=O)c1cccc(C(=O)OCc2cc(=O)n3nc(C)sc3n2)c1,2,-17,3,5,-9,-1
Cc1ccc2c(c1)N(C)/C(=C/c1cccc[n+]1CCO)S2,?,7,-2,9,98*,2
N#C/C(=C\c1c[nH]c2ccc(Br)cc12)c1ccccn1,2,79*,-1,49,12,-2
CCS(=O)(=O)c1nc(S(=O)(=O)c2ccc(C)cc2)c(N2CCN(C)CC2)s1,-1,-1,-1,23,-8,1
O=C(CN1CCN(S(=O)(=O)c2ccccc2F)CC1)Nc1ccccc1C(=O)c1ccccc1,27,24,3,18,10,0
CCCCCc1c(C)c(C#N)c2nc3ccccc3n2c1-n1ccnc1C,13,-12,-1,1,2,0
Cc1ccccc1Nc1c(-c2ccccn2)nc2c(C)cccn12,42,6,1,-19,96*,4
CN1CCN2c3ncccc3Cc3ccccc3C2C1 (centres undefined),5,1,1,21,/,-8
Cn1cccc1C1C=C(c2ccc(C(C)(C)C)cc2)Nc2ncnn21 (centres undefined),-12,12,1,20,127*,0
COC(=O)c1c(NC(=O)CC2SC(N)=NC2=O)sc2c1CCC(C)C2 (centres undefined),12,10,-2,21,-9,0
Cc1ccc(S(=O)(=O)c2c(C)cc(C)nc2Cl)c(C)c1,59*,-19,0,-12,-4,2
COc1ccc(C(=O)NC(=S)N2CCN(C)CC2)cc1Br,-9,3,2,-10,-4,-4
COc1ccc(C2CC(c3cccs3)=NN2C(=O)c2ccccc2)cc1OC (centres undefined),-6,-2,1,17,-6,0
CCOC(=O)c1cnc(SCC(=O)Nc2cc(OC)cc(OC)c2)nc1N,-5,1,1,34,3,-4
COc1ccc(Nc2nc(-c3cccs3)cs2)c(OC)c1,20,2,3,-138,3,-1
O=C1NC(=S)SC1=C1CCCCCC1,-7,-5,-1,-12,10,3

# Bioassay records from PubChem BioAssay.
